From ChEMBL document CHEMBL1132620, “Piperazine imidazo[1,5-a]quinoxaline ureas as high-affinity GABAA ligands of dual functionality” (J Med Chem, 1999)
Calls of active or inactive are those of the source. The rule behind the calls is not given here.

Experiments:
[1] = system: Rattus norvegicus; assay: Total plasma clearance was determined for the compound after iv dose of 4.74 mg/kg in rats; format: ADME, organism-based; set-up: dose 4.74 mg/kg, route intravenous; conditions: in vivo
[2] = system: Rattus norvegicus; assay: Area under curve was determined for the compound after iv dose of 4.74 mg/kg in rats; format: ADME, organism-based; set-up: dose 4.74 mg/kg, route intravenous; conditions: in vivo
[3] = Half-life after iv dose of 4.74 mg/kg in rats; format: ADME, organism-based; set-up: dose 4.74 mg/kg, route intravenous; conditions: rat, in vivo
[4] = biological target: T1, GABA-A receptor; anion channel (Rattus norvegicus) (UniProt O09028+P15431+P18506+P18508+P19969+P20236+P23574+P23576+P28471+P28473+P30191+P62813+P63079+P63138+Q91ZM7+Q9ES14); assay: (§1) Displacement of [3H]flunitrazepam from GABA-A benzodiazepine receptor of rat cortical membranes; format: cell membranes; set-up: concentration or dose not given beside the values; conditions: Membrane, concentration not given here
Method in brief: (§2)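 Rat membranes incubated 60 min at 4 °C with [3H]flunitrazepam, 50 µg membrane protein and graded test drug in 200 µL containing NaCl, 10 mM Hepes/Tris pH 7.4 and 1 mM MgCl2; bound ligand separated by rapid filtration on GF/B; mean affinity, SE ≤10% of mean.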

[5] = biological target: GABA-A receptor; anion channel; assay: as §1; format: cell membranes, Membrane; method in brief: as §2
[6] = biological target: T1, GABA-A receptor; anion channel (Rattus norvegicus); assay: Shift in [35S]TBPS binding to GABA-A Benzodiazepine receptor of rat brain membrane
[7] = biological target: T2, GABA-A receptor; alpha-1/beta-2/gamma-2 (Homo sapiens) (UniProt P14867+P47870+P18507); assay: (§3) In vitro GABA-mediated chloride current in A293 cells expressing GABA-A benzodiazepine receptor alpha-1-beta-2-gamma-2 subunits at 5 uM; format: functional, cell-based; conditions: HEK293
[8] = biological target: GABA A receptor alpha-3/beta-2/gamma-2 (Homo sapiens) (UniProt P47870+P18507+P34903); assay: In vitro GABA-mediated chloride current in A293 cells expressing GABA-A benzodiazepine receptor alpha-3-beta-2-gamma-2 subunits at 5 uM; format: functional, cell-based; conditions: HEK293
[9] = organism: Mus musculus; assay: Ability to antagonize the muscle relaxation effect in mice caused by a benzodiazepine full agonist, triazolam.; format: functional
Method in brief: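 Muscle relaxation induced by triazolam; test compound and triazolam given separately, traction scored 30 min after dosing; ED50 for blocking the relaxant effect.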

[10] = system: Mus musculus; assay: In vivo efficacy is evaluated by percent control of cerebellar GMP levels in (drug+stress) treated mice/mice under stress; format: functional; set-up: concentration or dose not given beside the values
Method in brief: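 Male CF-1 mice given drug orally in vehicle 122 before electric footshock stress, controls given vehicle (1 mL/100 g); killed 30 min after treatment; cerebellum homogenized in 1% perchloric acid, iced 30 min, boiled 5 min, spun 17000g 20 min; supernatant cGMP by radioimmunoassay, expressed as % of stress control.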

[11] = system: Mus musculus; assay: In vivo acute electroshock physical dependence activity in mice; Not active.; format: functional, organism-based
[12] = system: Rattus norvegicus; assay: In vivo efficacy evaluated for ability to antagonize metrazole induced clonic convulsions in rat after ip injection; format: functional
[13] = system: Rattus norvegicus; assay: Geller-cook activity was determined using wilcoxon signed rank test on non punished schedule at dose 0.3 mg/kg.; format: functional
Method in brief: (§4)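 Geller–Cook conflict schedule with punished and nonpunished response rates recorded per treatment; 6 animals per dose, controls 12–17; each dose compared to its own control by Wilcoxon signed rank test, p < 0.05.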

[14] = system: Rattus norvegicus; assay: Geller-cook activity was determined using wilcoxon signed rank test on non punished schedule at dose 1 mg/kg.; format: functional; method in brief: as §4
[15] = system: Rattus norvegicus; assay: Geller-cook activity was determined using wilcoxon signed rank test on non punished schedule at dose 3 mg/kg.; format: functional; method in brief: as §4
[16] = system: Rattus norvegicus; assay: Geller-cook activity was determined using wilcoxon signed rank test on punished schedule at dose 0.3 mg/kg.; format: functional; method in brief: as §4
[17] = system: Rattus norvegicus; assay: Geller-cook activity was determined using wilcoxon signed rank test on punished schedule at dose 1 mg/kg.; format: functional; method in brief: as §4
[18] = system: Rattus norvegicus; assay: Geller-cook activity was determined using wilcoxon signed rank test on punished schedule at dose 3 mg/kg.; format: functional; method in brief: as §4
[19] = system: Rattus norvegicus; assay: Mean number of shocks in vogel''s punished licking assay in rats by 3 mg/kg Diazepam; format: functional
Method in brief: (§5)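 Vogel punished licking test in rats; number of shocks accepted recorded per dose group (n 6–10); each dose compared with the 0 mg/kg group of the same experiment by Wilcoxon rank sum test.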

[20] = system: Rattus norvegicus; assay: Mean number of shocks produced by the compound in rats at a dose of 0 mg/kg was determined by vogel's punished licking assay; format: functional; method in brief: as §5
[21] = system: Rattus norvegicus; assay: Mean number of shocks produced by the compound in rats at a dose of 0.3 mg/kg was determined by vogel's punished licking assay; format: functional; method in brief: as §5
[22] = system: Rattus norvegicus; assay: Mean number of shocks produced by the compound in rats at a dose of 1 mg/kg was determined by vogel's punished licking assay; format: functional; method in brief: as §5
[23] = system: Rattus norvegicus; assay: Mean number of shocks produced by the compound in rats at a dose of 10 mg/kg was determined by vogel's punished licking assay; format: functional; method in brief: as §5
[24] = system: Rattus norvegicus; assay: Mean number of shocks produced by the compound in rats at a dose of 3 mg/kg was determined by vogel's punished licking assay; format: functional; method in brief: as §5
[25] = biological target: T2, GABA-A receptor; alpha-1/beta-2/gamma-2 (Homo sapiens); assay: as §3; format: functional, cell-based; conditions: HEK293; remark: listed apart in the source
[26] = Total plasma clearance Clp was determined for the compound after iv dose of 5.06 mg/kg in rats; format: ADME, organism-based; set-up: dose 5.06 mg/kg, route intravenous; conditions: rat, read-out: Clp (converted)
[27] = Area under curve was determined for the compound after iv dose of 5.06 in rats; format: ADME, organism-based; conditions: rat, in vivo
[28] = Area under curve was determined for the compound after po dose of 5.01 mg/kg in rats; format: ADME, organism-based; set-up: dose 5.01 mg/kg, route oral; conditions: rat, in vivo
[29] = Maximum serum concentration was determined for the compound after po dose of 5.01 mg/kg in rats; format: ADME, organism-based; set-up: dose 5.01 mg/kg, route oral; conditions: rat
[30] = Oral bioavailability at a dose of 5.01 mg/kg in rats; format: ADME, organism-based; conditions: rat, in vivo
[31] = Time at which Cmax was reached was determined for the compound after po dose of 5.01 mg/kg in rats; format: ADME, organism-based; set-up: dose 5.01 mg/kg, route oral; conditions: rat, in vivo
Method in brief: (§6)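 Male Sprague–Dawley rats dosed orally with compound in a solution formulation, n = 3–4 per compound; serum drug concentrations measured over time, lower limit of quantitation 50 ng/mL. Tmax reported as the range of observed values across animals.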

[32] = Half-life after iv dose of 5.06 mg/kg in rats; format: ADME, organism-based; set-up: dose 5.06 mg/kg, route intravenous; conditions: rat, in vivo
[33] = Half-life after po dose of 5.01 mg/kg in rats; format: ADME, organism-based; set-up: dose 5.01 mg/kg, route oral; conditions: rat, in vivo
[34] = system: Mus musculus; assay: In vivo acute electroshock physical dependence activity in mice; Inactive; format: functional, organism-based
[35] = system: Rattus norvegicus; assay: Mean number of shocks produced by CDPZ in rats at a dose of 12 mg/kg was determined by vogel's punished licking assay; format: functional; method in brief: as §5
[36] = Total plasma clearance after iv dose of 5.10 mg/kg in rats; format: ADME, organism-based; set-up: dose 5.1 mg/kg, route intravenous; conditions: rat, 5.1 mg/kg, read-out: Clp (converted)
[37] = Area under curve was determined for the compound after iv dose of 5.10 mg/kg in rats; format: ADME, organism-based; set-up: dose 5.1 mg/kg, route intravenous; conditions: rat, in vivo, 5.1 mg/kg
[38] = Area under curve was determined for the compound after po dose of 5.22 mg/kg in rats; format: ADME, organism-based; set-up: dose 5.22 mg/kg, route oral; conditions: rat, in vivo
[39] = Maximum serum concentration after po dose of 5.22 mg/kg in rats; format: ADME, organism-based; set-up: dose 5.22 mg/kg, route oral; conditions: rat
[40] = Oral bioavailability in rats at a dose of 5.22 mg/kg; format: ADME, organism-based; conditions: rat, in vivo
[41] = Time at which Cmax was reached was determined after po dose of 5.22 mg/kg of compound in rats; format: ADME, organism-based; set-up: dose 5.22 mg/kg, route oral; conditions: rat, in vivo; method in brief: as §6
[42] = Half-life after po dose of 5.22 mg/kg in rats; format: ADME, organism-based; set-up: dose 5.22 mg/kg, route oral; conditions: rat, in vivo
[43] = system: Mus musculus; assay: In vivo acute electroshock physical dependence activity in mice; Active; format: functional, organism-based
[44] = system: Rattus norvegicus; assay: Geller-cook activity was determined using wilcoxon signed rank test on non punished schedule at dose 1 mg/kg in rats; format: functional; method in brief: as §4
[45] = system: Rattus norvegicus; assay: Geller-cook activity was determined using wilcoxon signed rank test on non punished schedule at dose 3 mg/kg in rats; format: functional; method in brief: as §4
[46] = system: Rattus norvegicus; assay: Geller-cook activity was determined using wilcoxon signed rank test on punished schedule at dose 1 mg/kg in rats; format: functional; method in brief: as §4
[47] = system: Rattus norvegicus; assay: Geller-cook activity was determined using wilcoxon signed rank test on punished schedule at dose 3 mg/kg in rats; format: functional; method in brief: as §4
[48] = Half-life after iv dose of 5.10 mg/kg in rats; format: ADME, organism-based; set-up: dose 5.1 mg/kg, route intravenous; conditions: rat, in vivo, 5.1 mg/kg

Row | SMILES | inhibition [4] | Ki [5] | Shift [6] | Change in Cl- current [7] | Change in Cl- current [8] | ED50 [9] | Control [10] | ED50 [12] | Mean no. of shocks [20] | Mean no. of shocks [21] | Mean no. of shocks [22] | Mean no. of shocks [23] | Mean no. of shocks [24] | Change in Cl- current [25] | Mean no. of shocks [35] | further results
1 | C[C@@H]1CN(C(=O)N2Cc3c(C(=O)OC(C)(C)C)ncn3-c3ccc(Cl)cc32)C[C@H](C)N1C | 86% | 4.48 nM | -0.06 | -0.2 | 1 | 7 mg/kg | 36% | 14.8 mg/kg | 8.4 | 8 | 7 | 18 | 18 | 1 |  | Clp [1]: 45.2 mL/min/kg; AUC [2]: 3570 ng·h/mL; half-life [3]: 0.57 h; Acute electroshock activity [11]: inactive; Gellar cook activity [13]: 38; Gellar cook activity [14]: 56; Gellar cook activity [15]: 36; Gellar cook activity [16]: 22; Gellar cook activity [17]: 53; Gellar cook activity [18]: 65; Mean no. of shocks [19]: 13
2 | C[C@H]1CN(C(=O)N2Cc3c(C(=O)OC(C)(C)C)ncn3-c3ccc(Cl)cc32)C[C@H](C)N1 | 45% | 16.7 nM | 0.37 | 0.4 |  | > 30 mg/kg | 69% | 7.4 mg/kg | 3.3 | 3.9 | 5.2 | 8.8 | 5.6 | 1.05 | 14.8 | clearance [26]: 17.8 mL/min/kg; AUC [27]: 5010 ng·h/mL; AUC [28]: 2620 ng·h/mL; Cmax [29]: 660 ng/mL; bioavailability [30]: 54%; Tmax [31]: 0.25 h; half-life [32]: 1.5 h; half-life [33]: 2.4 h; Acute electroshock activity [34]: inactive
3 | CCCC(=O)O.C[C@@H]1CN(C(=O)N2Cc3c(C(=O)OC(C)(C)C)ncn3-c3ccc(Cl)cc32)C[C@H](C)N1 | 71% | 3.27 nM | 0.48 | 0.3 | 0.54 | > 30 mg/kg | 64% | 3.7 mg/kg | 3.8 | 5.3 | 3.1 | 12 | 5.7 | 0.85 | 19 | clearance [36]: 25.2 mL/min/kg; AUC [37]: 3540 ng·h/mL; AUC [38]: 3570 ng·h/mL; Cmax [39]: 1170 ng/mL; bioavailability [40]: 101%; Tmax [41]: 0.5 h; half-life [42]: 1.8 h; Acute electroshock activity [43]: Active; Gellar cook activity [44]: 47; Gellar cook activity [45]: 43; Gellar cook activity [46]: 46; Gellar cook activity [47]: 27; half-life [48]: 1.2 h
